Measurements from ChEMBL document CHEMBL1122206, “Use of adenine nucleotide derivatives to assess the potential of exo-active-site-directed reagents as species- or isozyme-specific enzyme inactivators. 5. Interactions of adenosine 5'-triphosphate derivatives with rat pyruvate kinases, Escherichia coli thymidine kinase, and yeast and rat …” (1982).
Where “and” joins values, the source holds several entries; their conditions need not be identical. Equal entries are not always repeated. Blank lines part the entries; values can stand above or below the compound they belong to.

Experiments:
[1] = Substrate concentration for half maximal velocity was reported for rat hexokinase II
Procedure, shortened: (§1)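 Coupled glucose-6-phosphate dehydrogenase/NADP assay: A340 rate at 22 °C in 0.05 M Tris-HCl pH 7.6 with 6.6 mM MgCl2, 10 mM α-D-glucose and 0.93 mM NADP, nucleotide varied. KM was taken from linear double-reciprocal plots. Rat HK I and III came from electrofocused, dialysed liver extract, HK II from dialysed muscle extract, and yeast HK was isoelectric-focused.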

[2] = Substrate concentration for half maximal velocity was reported for rat hexokinase I; procedure, shortened: as §1
[3] = Compound was tested for substrate constants with rat hexokinase. Maximal velocity Vmax was reported
Procedure, shortened: (§2)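 Hexokinase KM and Vmax taken from linear double-reciprocal plots of initial velocity vs. nucleotide level. Assays at 22 °C, coupled to glucose-6-phosphate dehydrogenase (A340), in 0.05 M Tris-HCl pH 7.6 with 6.6 mM MgCl2, 10 mM glucose and 0.93 mM NADP. Yeast HK was isoelectric-focused. Rat HK I and III came from liver, HK II from muscle (male Sprague-Dawley).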

[4] = Compound was tested for substrate constants with yeast hexokinase. Maximal velocity Vmax was reported; procedure, shortened: as §2
[5] = Substrate concentration for half maximal velocity was reported for rat hexokinase III; procedure, shortened: as §1
[6] = Substrate concentration for half maximal velocity was reported for yeast hexokinase; procedure, shortened: as §1
[7] = molecular target: Thymidine kinase (Escherichia coli) (UniProt P23331); experiment: Compound was tested for the lose of thymidine kinase activity after 6 hr, at 0 degrees celsius, with 10 mM ATP derivative. values were expressed in percent
[8] = molecular target: Thymidine kinase (Escherichia coli) (UniProt P23331); experiment: Compound was tested for the initial inhibition of thymidine kinase by 1.4 mM compound in the presence of 5.7 mM ATP in Escherichia coli
[9] = molecular target: T1, Hexokinase-1 (Rattus norvegicus) (UniProt P05708); experiment: Time dependent inhibition of Hexokinase type I activity after 6 h, at 22 degrees celsius, at 5 mM compound
T1 sequence (whole entry): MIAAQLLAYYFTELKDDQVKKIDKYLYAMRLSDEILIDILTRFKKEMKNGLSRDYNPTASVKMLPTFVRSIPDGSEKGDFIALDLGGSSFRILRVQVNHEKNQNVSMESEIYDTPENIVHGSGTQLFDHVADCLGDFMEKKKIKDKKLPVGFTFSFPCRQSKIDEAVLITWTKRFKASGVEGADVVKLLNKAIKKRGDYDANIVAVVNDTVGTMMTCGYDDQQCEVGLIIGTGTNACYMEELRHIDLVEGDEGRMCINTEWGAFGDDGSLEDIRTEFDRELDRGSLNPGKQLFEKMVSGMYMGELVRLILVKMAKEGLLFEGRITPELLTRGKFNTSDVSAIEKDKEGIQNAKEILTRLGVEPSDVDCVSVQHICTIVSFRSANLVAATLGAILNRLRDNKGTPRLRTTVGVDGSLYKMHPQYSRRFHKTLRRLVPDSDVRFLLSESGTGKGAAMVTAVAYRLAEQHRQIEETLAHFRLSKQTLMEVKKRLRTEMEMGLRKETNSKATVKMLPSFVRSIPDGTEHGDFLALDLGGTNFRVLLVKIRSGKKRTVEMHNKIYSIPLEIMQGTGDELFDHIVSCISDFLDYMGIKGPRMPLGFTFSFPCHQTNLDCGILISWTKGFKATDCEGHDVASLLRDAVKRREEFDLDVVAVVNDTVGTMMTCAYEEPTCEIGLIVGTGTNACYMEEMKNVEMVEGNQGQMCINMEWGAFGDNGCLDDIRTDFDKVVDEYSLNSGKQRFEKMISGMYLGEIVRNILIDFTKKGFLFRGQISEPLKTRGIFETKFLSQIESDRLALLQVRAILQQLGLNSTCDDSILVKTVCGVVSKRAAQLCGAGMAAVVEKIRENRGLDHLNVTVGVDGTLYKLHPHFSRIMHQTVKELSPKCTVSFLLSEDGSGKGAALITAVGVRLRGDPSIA

[10] = molecular target: T2, Hexokinase-3 (Rattus norvegicus) (UniProt P27926); experiment: Substrate activity for rat hexokinase III as 1:1 Mg complex at 5.0 mM
T2 sequence (whole entry): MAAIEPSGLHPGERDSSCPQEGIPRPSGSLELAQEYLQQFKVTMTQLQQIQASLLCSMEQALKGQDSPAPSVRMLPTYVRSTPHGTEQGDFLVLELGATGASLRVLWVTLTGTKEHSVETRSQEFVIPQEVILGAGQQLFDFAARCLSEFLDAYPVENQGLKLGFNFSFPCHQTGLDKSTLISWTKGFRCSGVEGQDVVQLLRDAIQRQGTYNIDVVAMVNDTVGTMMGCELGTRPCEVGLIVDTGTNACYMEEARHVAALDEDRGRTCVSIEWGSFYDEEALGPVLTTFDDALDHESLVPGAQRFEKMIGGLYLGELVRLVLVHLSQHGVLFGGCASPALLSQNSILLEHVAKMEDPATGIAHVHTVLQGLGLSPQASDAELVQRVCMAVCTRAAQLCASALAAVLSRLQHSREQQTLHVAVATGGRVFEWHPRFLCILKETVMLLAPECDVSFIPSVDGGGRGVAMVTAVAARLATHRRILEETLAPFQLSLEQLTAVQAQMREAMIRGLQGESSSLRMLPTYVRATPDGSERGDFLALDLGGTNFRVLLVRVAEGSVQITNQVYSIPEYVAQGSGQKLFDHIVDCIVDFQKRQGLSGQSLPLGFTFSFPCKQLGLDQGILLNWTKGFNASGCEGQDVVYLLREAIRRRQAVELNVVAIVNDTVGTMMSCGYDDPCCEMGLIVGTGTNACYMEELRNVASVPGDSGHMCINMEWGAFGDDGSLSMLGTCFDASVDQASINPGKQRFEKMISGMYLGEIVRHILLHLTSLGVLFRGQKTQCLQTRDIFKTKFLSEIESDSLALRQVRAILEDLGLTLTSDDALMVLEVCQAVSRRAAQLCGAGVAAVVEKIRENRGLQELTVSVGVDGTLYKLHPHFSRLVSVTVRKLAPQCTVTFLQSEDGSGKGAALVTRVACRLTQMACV
Procedure, shortened: (§3)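 Hexokinase activity read at 22 °C as A340 change, coupled to glucose-6-phosphate dehydrogenase, in 0.05 M Tris-HCl pH 7.6 with 6.6 mM MgCl2, 10 mM α-D-glucose and 0.93 mM NADP. Donor was 5.0 mM MgATP derivative (1:1 Mg complex) in place of ATP. Yeast HK was isoelectric-focused. Rat HK I and III came from electrofocused liver extract, HK II from dialysed muscle extract.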

[11] = molecular target: T1, Hexokinase-1 (Rattus norvegicus); experiment: Substrate activity for rat hexokinase I as 1:1 Mg complex at 5.0 mM; procedure, shortened: as §3
[12] = molecular target: T3, Hexokinase-2 (Rattus norvegicus) (UniProt P27881); experiment: Time dependent inhibition of hexokinase 2 activity after 6 h, at 5 mM compound
T3 sequence (whole entry): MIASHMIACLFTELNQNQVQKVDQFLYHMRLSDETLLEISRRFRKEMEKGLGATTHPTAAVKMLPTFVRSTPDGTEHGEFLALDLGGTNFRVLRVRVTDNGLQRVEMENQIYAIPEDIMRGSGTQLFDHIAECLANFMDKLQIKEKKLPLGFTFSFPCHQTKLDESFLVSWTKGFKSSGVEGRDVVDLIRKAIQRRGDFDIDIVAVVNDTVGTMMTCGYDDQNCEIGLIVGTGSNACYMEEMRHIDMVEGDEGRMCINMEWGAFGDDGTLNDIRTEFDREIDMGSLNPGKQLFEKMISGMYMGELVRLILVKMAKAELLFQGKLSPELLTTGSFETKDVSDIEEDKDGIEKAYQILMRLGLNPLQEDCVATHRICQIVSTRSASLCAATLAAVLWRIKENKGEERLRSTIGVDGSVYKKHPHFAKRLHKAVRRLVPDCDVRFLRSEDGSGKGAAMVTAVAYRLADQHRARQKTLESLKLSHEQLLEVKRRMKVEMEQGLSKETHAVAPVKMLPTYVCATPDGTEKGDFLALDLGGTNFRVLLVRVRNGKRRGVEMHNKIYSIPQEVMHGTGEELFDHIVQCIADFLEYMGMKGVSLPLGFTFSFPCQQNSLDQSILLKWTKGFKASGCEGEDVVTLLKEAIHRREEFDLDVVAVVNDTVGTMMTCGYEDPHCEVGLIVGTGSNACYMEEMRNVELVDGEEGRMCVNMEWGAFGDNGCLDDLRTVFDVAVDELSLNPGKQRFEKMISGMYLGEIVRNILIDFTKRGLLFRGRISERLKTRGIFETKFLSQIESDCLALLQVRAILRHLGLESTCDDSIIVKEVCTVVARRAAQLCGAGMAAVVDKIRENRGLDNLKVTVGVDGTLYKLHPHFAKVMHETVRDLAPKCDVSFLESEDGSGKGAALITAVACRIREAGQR

Rattus norvegicus = species on record: Rattus norvegicus; experiment: Compound was tested for the affinity to Rat pyruvate kinase relative to the normal substrate. Affinity is expressed as KM (ATP or ADP)/ Ki of inhibitor.; type: functional
[13] = (§4) Extent of inactivation caused by the compound was reported.; type: functional
[14] = molecular target: T3, Hexokinase-2 (Rattus norvegicus); experiment: Substrate activity against Rat hexokinase II as 1:1 Mg complex at 5.0 mM; procedure, shortened: as §3
Saccharomyces cerevisiae [15] = experiment: Time dependent inhibition of hexokinase activity after 6 hr, at 22 degrees celsius, with 5 mM ATP derivative in yeast.
Saccharomyces cerevisiae [16] = experiment: Substrate activity against yeast hexokinase as 1:1 Mg complexes at 5.0 mM; procedure, shortened: as §3
[17] = molecular target: T2, Hexokinase-3 (Rattus norvegicus); experiment: Time dependent inhibition of Hexokinase type III activity after 6 h, at 22 degrees celsius, at 5 mM
[18] = Tested for the velocity of 2.8 mM compound relative to that of 2.8 mM MgATP in the assay
Procedure, shortened: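 E. coli TK substrate test. 0.5 h after adding inhibitor, the mixture was diluted to 2.8 mM derivative in thymidine assay medium without ATP and with 1.42 mM MnCl2. Incubated 15 min at 37 °C, in the linear range. [14C]TMP formed was compared with that from 2.8 mM ATP under the same conditions.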

[19] = as §4
[20] = Compound was tested for the affinity relative to the normal substrate. Affinity is expressed as KM (ATP or ADP)/ Ki of inhibitor.

Sequence of Thymidine kinase (Escherichia coli) (P23331 whole entry, looked up): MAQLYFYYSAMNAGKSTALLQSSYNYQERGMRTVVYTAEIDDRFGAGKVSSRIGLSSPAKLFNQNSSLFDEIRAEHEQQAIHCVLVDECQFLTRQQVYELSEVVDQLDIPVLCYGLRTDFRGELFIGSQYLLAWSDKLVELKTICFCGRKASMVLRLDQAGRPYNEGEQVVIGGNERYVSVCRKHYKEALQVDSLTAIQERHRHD

Km [1]: 270 µM
Km [2]: 180 µM
Vmax [3]: 45% and 35% and 23%
Vmax [4]: 75%
Km [5]: 100 µM
Km [6]: 320 µM
SMILES: CN(CCCN(C)C(=O)CCCCNc1ncnc2c1ncn2[C@@H]1O[C@H](COP(=O)(O)OP(=O)(O)OP(=O)(O)O)[C@@H](O)[C@H]1O)C(=O)CCCCNC(=O)OCc1ccccc1

inhibition [7]: 0%
inhibition [8]: 19%
inhibition [9]: 35%
Relative velocity [10]: 2.81
Relative velocity [11]: 1.79
inhibition [12]: 41%
Relative velocity [14]: 1.26
inhibition (Saccharomyces cerevisiae [15]): 30%
Relative velocity (Saccharomyces cerevisiae [16]): 1.82
inhibition [17]: 47%
SMILES: O=C(CI)NCCCCCCCCNc1ncnc2c1ncn2[C@@H]1O[C@H](COP(=O)(O)OP(=O)(O)OP(=O)(O)O)[C@@H](O)[C@H]1O
Relative affinity (Rattus norvegicus): 0.011
Inactivation [13]: > 90%

inhibition [7]: 53%
inhibition [8]: 11%
inhibition [9]: 0%
Velocity [18]: > 13%
inhibition [12]: 0%
Relative inactivation [19]: > 80
Relative affinity [20]: 0.56
inhibition [17]: 0%
SMILES: CN(CCCCN(C)c1ncnc2c1ncn2[C@@H]1O[C@H](COP(=O)(O)OP(=O)(O)OP(=O)(O)O)[C@@H](O)[C@H]1O)C(=O)CCCCCNC(=O)CI
